Data: PubChem BioAssay
Active and inactive are the calls of the source.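 How the source made its calls, unless noted: active means viability at or under a set limit in both replicates, limit being median viability minus 3 SD (cut at about 48% in these data, passing the limit was not always enough); inconclusive means at or under the limit in just one replicate; inactive means at or above the limit in both replicates.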

Legend:
[1] = reducers of endogenous Her2 protein level, primary screen, SKBR3 breast tumor cells, AlphaScreen, ATP viability (AID 461;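 active means Her2 level under about 52% in both replicate screens, with viability over 70% of control, limit read from the data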;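 on Her2 level: lower value means less Her2 protein in the cells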;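 on viability: percent of carrier control wells set as 100% viability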); conditions: 18-24 h, measured here: SKBR3 viability, ATP luminescence, at 10 µM
[2] = target: Receptor tyrosine-protein kinase erbB-2 (Homo sapiens) (UniProt P04626); assay: as above; conditions: 18-24 h, at 10 µM, stronger effect = lower value
Sequence of Receptor tyrosine-protein kinase erbB-2 (Homo sapiens) (P04626 whole entry, looked up): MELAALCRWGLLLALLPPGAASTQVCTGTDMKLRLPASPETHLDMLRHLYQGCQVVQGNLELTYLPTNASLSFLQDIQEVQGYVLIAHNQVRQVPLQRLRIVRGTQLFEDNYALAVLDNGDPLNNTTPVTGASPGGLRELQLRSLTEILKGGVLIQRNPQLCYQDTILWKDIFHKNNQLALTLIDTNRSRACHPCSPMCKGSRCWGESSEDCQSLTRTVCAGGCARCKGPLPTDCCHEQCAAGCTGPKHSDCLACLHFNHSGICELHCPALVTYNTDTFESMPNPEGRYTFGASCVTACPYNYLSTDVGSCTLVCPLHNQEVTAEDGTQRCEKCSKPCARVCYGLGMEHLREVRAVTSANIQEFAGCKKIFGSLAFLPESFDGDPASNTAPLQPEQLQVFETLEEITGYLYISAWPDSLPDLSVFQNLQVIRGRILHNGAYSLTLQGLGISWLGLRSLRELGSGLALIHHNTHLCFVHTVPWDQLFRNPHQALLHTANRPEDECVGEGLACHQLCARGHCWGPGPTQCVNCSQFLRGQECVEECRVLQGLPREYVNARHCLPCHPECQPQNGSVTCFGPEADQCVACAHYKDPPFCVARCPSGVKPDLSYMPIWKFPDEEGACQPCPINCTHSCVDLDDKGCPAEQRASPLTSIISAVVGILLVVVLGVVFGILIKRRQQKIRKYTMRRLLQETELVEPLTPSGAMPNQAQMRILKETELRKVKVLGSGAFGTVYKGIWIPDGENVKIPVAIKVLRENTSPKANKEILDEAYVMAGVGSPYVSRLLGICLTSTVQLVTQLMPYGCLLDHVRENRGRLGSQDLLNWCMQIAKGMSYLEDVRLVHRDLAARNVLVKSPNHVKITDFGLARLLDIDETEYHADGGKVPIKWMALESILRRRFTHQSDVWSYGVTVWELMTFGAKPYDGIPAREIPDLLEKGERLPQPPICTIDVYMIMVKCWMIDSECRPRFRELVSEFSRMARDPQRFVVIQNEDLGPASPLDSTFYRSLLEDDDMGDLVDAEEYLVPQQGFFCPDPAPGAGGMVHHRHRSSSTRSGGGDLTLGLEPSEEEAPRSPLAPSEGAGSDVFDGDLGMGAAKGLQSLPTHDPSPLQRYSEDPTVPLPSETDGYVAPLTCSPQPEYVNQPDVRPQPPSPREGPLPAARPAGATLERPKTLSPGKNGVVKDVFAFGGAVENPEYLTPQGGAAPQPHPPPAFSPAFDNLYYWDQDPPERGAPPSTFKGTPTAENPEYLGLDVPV

[3] = SK-BR-3 cell growth inhibitors, pilot screen, 24 h, human (AID 572;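 active means viability at or below 10% of carrier control in both of two separate runs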;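 further: compound exposure lasted between 18 and 24 h rather than exactly 24 h; 100% = carrier-treated control wells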); conditions: SK-BR-3 viability, CellTiter-Glo luminescence, at 10 µM, stronger effect = lower value
[4] = HUVEC growth inhibition – cell-based, human, primary screen (AID 575;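 active means viability at or below 30% in both replicate assays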;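 further: 100% = median of untreated cell wells with 0.1% DMSO on each plate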); conditions: HUVEC proliferation, CellTiter-Glo luminescence, 72 h; at 10 µM; stronger effect = lower value
In short: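 System: primary human umbilical vein endothelial cells; Quantity: 1250 endothelial cells in each well; Buffer or medium: supplemented EBM, 2% fetal bovine serum; Doses: one dose, 10 µM final, 0.1% DMSO; Incubation: 72 h compound incubation; Technique: ATP-based CellTiter-Glo luminescent read; Evaluation: percent of median DMSO-control luminescence; Controls: vehicle and MePR control wells.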

[5] = growth inhibitors of H69AR lung tumor, primary screen, human, duplicate replicates (AID 580); conditions: H69AR lung tumor cells viability, ATP luminescence, 72 h; at 10 µM; stronger effect = lower value;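 further: 100% = mean luminescence of untreated wells and 0% = no signal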
[6] = reversal of MRP1-mediated doxorubicin resistance, pilot screen, H69AR cells, doxorubicin co-treatment (AID 601;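 active means viability loss from added drug above about 55%, and viability with drug at most 40%, in both replicates, limit read from the data, passing the limit was not always enough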); conditions: CellTiter-Glo, 72 h, at 10 µM; for differential viability (reversal): stronger effect = higher value
[7] = 384-well plate pilot, post-Golgi transport modulator project, inhibition of yeast transport mutant growth (AID 636; in the data active means inhibition above about 31%); conditions: absorbance 615 nm, about 18 h, stronger effect = higher value
[8] = growth suppression of yeast trafficking mutant, preliminary HTS, modulators of trafficking downstream of Golgi apparatus project, 1536-format plate, OD 615 nm (AID 637; in the data active means inhibition above about 30%); conditions: yeast transport mutant growth, absorbance 615 nm, 18 h; stronger effect = higher value
[9] = H69AR cells + 2 uM doxorubicin, measured here: viability with 2 uM doxorubicin, stronger effect = lower value
[10] = H69AR cells, compound alone cytotoxicity

Structure (SMILES)	viability [1] [%]	Her2 level [2]	viability [3]	viability [4]	viability [5]	differential viability (reversal) ([6]; H69AR cells + 2 uM doxorubicin)	viability [6, 9] [%]	viability [6, 10] [%]	inhibition [7]	inhibition [8]
COc1ccccc1N1CCN(c2nc3ccccc3nc2C(C#N)C(=O)OC(C)C)CC1 (stereo not given)	77	112% (inactive)	77% (inactive)	71.6% (inactive)	80.3% (inactive)	3.12% (inactive)	77.2	80.3	1.58% (inactive)	-1.82% (inactive)
CCCCOCCCNC(=O)c1cccs1	103	102% (inactive)	103% (inactive)	97.8% (inactive)	104% (inactive)	11.5% (inactive)	92.5	104	-2.21% (inactive)	-3.17% (inactive)
COC(=O)c1cc(Br)c(=O)n(-c2nccs2)c1	121	93.5% (inactive)	121% (inactive)	107% (inactive)	96.5% (inactive)	9.32% (inactive)	87.2	96.5	-4.27% (inactive)	-6.39% (inactive)
COC(=O)c1sc(S(=O)(=O)NCc2cccs2)c(C(=O)OC)c1C	84	93% (inactive)	84% (inactive)	85.8% (inactive)	92.3% (inactive)	7.38% (inactive)	84.9	92.3	-8.24% (inactive)	4.26% (inactive)
CN(C)S(=O)(=O)c1ccc2c(c1)C(CC(=O)O)OC2=O (stereo not given)	94	96.5% (inactive)	94% (inactive)	111% (inactive)	96.1% (inactive)	-0.855% (inactive)	96.9	96.1	-1.6% (inactive)	17.1% (inactive)
CC(=O)c1cnc2cc(-c3ccccc3)nn2c1C	91.5	110% (inactive)	91.5% (inactive)	91.4% (inactive)	103% (inactive)	19.5% (inactive)	83.1	103	0% (inactive)	-10.7% (inactive)
C=COC(=O)CSc1snc(SCC(=O)OC)c1C#N	85.5	92.5% (inactive)	85.5% (inactive)	66.2% (inactive)	98.9% (inactive)	3.02% (inactive)	95.9	98.9	-5.89% (inactive)	6.98% (inactive)
O=C(COc1ccccc1)NCC(c1cccs1)N1CCOCC1 (stereo not given)	84	126% (inactive)	84% (inactive)	91.7% (inactive)	97.7% (inactive)	14.4% (inactive)	83.4	97.7	1.2% (inactive)	-4.29% (inactive)
COc1cccc(N2CCN(CC(=O)NCc3cccs3)CC2)c1	108	100% (inactive)	108% (inactive)	128% (inactive)	99% (inactive)	6.28% (inactive)	92.8	99	-3.38% (inactive)	-2.17% (inactive)
CC1CCCC(NC(=O)CSc2ncccc2C(=O)O)C1C (stereo not given)	95	79% (inactive)	95% (inactive)	86.4% (inactive)	87.8% (inactive)	3.03% (inactive)	84.7	87.8	-4.61% (inactive)	-4.36% (inactive)
CCOC(=O)c1sc(NC(=O)C2CC=CCC2C(=O)O)nc1C (stereo not given)	105	92.5% (inactive)	105% (inactive)	100% (inactive)	98.1% (inactive)	1.07% (inactive)	97.1	98.1	-1.04% (inactive)	-1.64% (inactive)
Nc1nonc1N1CCCCC1	85.5	152% (inactive)	85.5% (inactive)	106% (inactive)	99.1% (inactive)	11.5% (inactive)	87.6	99.1	-3.51% (inactive)	-7.33% (inactive)
COc1cccc(OCC(O)CN2CCN(CCO)CC2)c1 (stereo not given)	92.5	96% (inactive)	92.5% (inactive)	101% (inactive)	93.2% (inactive)	1.65% (inactive)	91.6	93.2	1.18% (inactive)	6.39% (inactive)
CCN(CC)C(=O)CSc1nc2ccccc2c(=O)n1CCC(=O)NCc1ccc(F)cc1	93	105% (inactive)	93% (inactive)	98.3% (inactive)	92.7% (inactive)	3.08% (inactive)	89.6	92.7	4.34% (inactive)	20.2% (inactive)
Cc1nc(NCc2ccco2)c2oc3ccccc3c2n1	114	87% (inactive)	114% (inactive)	100% (inactive)	80.6% (inactive)	-1.13% (inactive)	81.8	80.6	-6.4% (inactive)	4.44% (inactive)
COCCn1nnnc1C(c1cccs1)N1CCN(c2cc(C)ccc2C)CC1 (stereo not given)	107	84.5% (inactive)	107% (inactive)	84.8% (inactive)	92.5% (inactive)	2.44% (inactive)	90.1	92.5	1.3% (inactive)	1.27% (inactive)
